Laboratory results: ChEMBL document CHEMBL4033605 (J Nat Prod, 2017)
The source made the active and inactive calls. The calls are words filed in the database; no cut-off is given here. Where a SMILES comes first, the peptide text is derived from it.

Columns and labels:
[1] = Cytotoxic activity against human H116 cells assessed as zone diffusion inhibition by measuring distance to perimeter (diffusion distance units) at 9 umol by disk diffusion soft agar colony inhibition assay (reference value: 0 unit); format: functional
[2] = Cytotoxic activity against human H116 cells assessed as zone diffusion inhibition by measuring distance to perimeter (diffusion distance units) at 36 umol by disk diffusion soft agar colony inhibition assay (reference value: 0 unit); format: functional
[3] = Cytotoxic activity against human H125 cells assessed as zone diffusion inhibition by measuring distance to perimeter (diffusion distance units) at 9 umol by disk diffusion soft agar colony inhibition assay (reference value: 0 unit); format: functional
CFU-GM [4] = test: Cytotoxic activity against human CFU-GM cells assessed as zone diffusion inhibition by measuring distance to perimeter (diffusion distance units) at 9 umol by disk diffusion soft agar colony inhibition assay (reference value: 0 unit); format: functional
[5] = Cytotoxic activity against human H125 cells assessed as zone diffusion inhibition by measuring distance to perimeter (diffusion distance units) at 36 umol by disk diffusion soft agar colony inhibition assay (reference value: 0 unit); format: functional
PANC-1 = test: Cytotoxic activity against human PANC1 cells assessed as zone diffusion inhibition by measuring distance to perimeter (diffusion distance units) at 36 umol by disk diffusion soft agar colony inhibition assay (reference value: 0 unit); format: functional
MCF7 [6] = test: Cytotoxic activity against human MCF7 cells assessed as zone diffusion inhibition by measuring distance to perimeter (diffusion distance units) at 9 umol by disk diffusion soft agar colony inhibition assay (reference value: 0 unit); format: functional
CCRF-CEM [7] = test: Cytotoxic activity against human CEM cells assessed as zone diffusion inhibition by measuring distance to perimeter (diffusion distance units) at 36 umol by disk diffusion soft agar colony inhibition assay (reference value: 0 unit); format: functional
CFU-GM [8] = test: Cytotoxic activity against human CFU-GM cells assessed as zone diffusion inhibition by measuring distance to perimeter (diffusion distance units) at 36 umol by disk diffusion soft agar colony inhibition assay (reference value: 0 unit); format: functional
LNCaP [9] = test: Cytotoxic activity against human LNCAP cells assessed as zone diffusion inhibition by measuring distance to perimeter (diffusion distance units) at 36 umol by disk diffusion soft agar colony inhibition assay (reference value: 0 unit); format: functional
[10] = Cytotoxic activity against human U251N cells assessed as zone diffusion inhibition by measuring distance to perimeter (diffusion distance units) at 36 umol by disk diffusion soft agar colony inhibition assay (reference value: 0 unit); format: functional
[11] = biological target: Dipeptidyl peptidase 4 (Homo sapiens) (UniProt P27487); test: Inhibition of human recombinant DPP4 at <3.33 uM using H-Gly-Pro AMC substrate incubated for 30 mins by spectrophotometry
Chain of Dipeptidyl peptidase 4 (Homo sapiens) (P27487 whole entry, looked up): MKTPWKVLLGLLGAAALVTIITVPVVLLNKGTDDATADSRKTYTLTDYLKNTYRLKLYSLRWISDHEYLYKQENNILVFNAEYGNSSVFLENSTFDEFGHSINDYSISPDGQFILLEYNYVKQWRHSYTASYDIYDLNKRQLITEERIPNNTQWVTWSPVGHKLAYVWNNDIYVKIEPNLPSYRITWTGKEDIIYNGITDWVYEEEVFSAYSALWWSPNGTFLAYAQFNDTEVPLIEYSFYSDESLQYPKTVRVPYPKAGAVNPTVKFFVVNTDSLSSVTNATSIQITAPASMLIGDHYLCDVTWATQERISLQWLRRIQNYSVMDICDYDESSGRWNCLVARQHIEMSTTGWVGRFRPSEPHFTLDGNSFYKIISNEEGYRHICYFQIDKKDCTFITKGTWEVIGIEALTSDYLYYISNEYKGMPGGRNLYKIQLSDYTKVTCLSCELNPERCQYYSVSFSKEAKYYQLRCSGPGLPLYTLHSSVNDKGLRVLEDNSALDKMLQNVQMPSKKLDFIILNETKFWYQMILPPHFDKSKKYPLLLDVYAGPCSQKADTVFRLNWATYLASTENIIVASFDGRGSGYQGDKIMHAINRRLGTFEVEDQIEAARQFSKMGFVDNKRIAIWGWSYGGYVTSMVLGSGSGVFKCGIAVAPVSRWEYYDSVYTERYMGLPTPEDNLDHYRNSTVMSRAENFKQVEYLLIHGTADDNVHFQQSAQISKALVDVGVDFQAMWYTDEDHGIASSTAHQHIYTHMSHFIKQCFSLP
Procedure, shortened: (§1)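 Human recombinant DPP4 was assayed in 20 mM Tris-HCl pH 8.0 with 100 mM NaCl and 1 mM EDTA. Compound in DMSO was tested at 10 µM final, with three-fold serial dilutions down to 1.5 nM. H-Gly-Pro-AMC substrate was added as a 200 µM solution. After 30 min at 37 °C, fluorescence was read at excitation 355 and emission 455 nm. Background wells had no enzyme. All conditions were run in triplicate.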

OVCAR-5 = test: Cytotoxic activity against human OVCAR5 cells assessed as zone diffusion inhibition by measuring distance to perimeter (diffusion distance units) at 36 umol by disk diffusion soft agar colony inhibition assay (reference value: 0 unit); format: functional
LNCaP [12] = test: Cytotoxic activity against human LNCAP cells assessed as zone diffusion inhibition by measuring distance to perimeter (diffusion distance units) at 9 umol by disk diffusion soft agar colony inhibition assay (reference value: 0 unit); format: functional
CCRF-CEM [13] = test: Cytotoxic activity against human CEM cells assessed as zone diffusion inhibition by measuring distance to perimeter (diffusion distance units) at 9 umol by disk diffusion soft agar colony inhibition assay (reference value: 0 unit); format: functional
[14] = Cytotoxic activity against human U251N cells assessed as zone diffusion inhibition by measuring distance to perimeter (diffusion distance units) at 9 umol by disk diffusion soft agar colony inhibition assay (reference value: 0 unit); format: functional
MCF7 [15] = test: Cytotoxic activity against human MCF7 cells assessed as zone diffusion inhibition by measuring distance to perimeter (diffusion distance units) at 36 umol by disk diffusion soft agar colony inhibition assay (reference value: 0 unit); format: functional
[16] = biological target: Dipeptidyl peptidase 4 (Homo sapiens) (UniProt P27487); test: Inhibition of human recombinant DPP4 at 10 uM using H-Gly-Pro AMC substrate incubated for 30 mins by spectrophotometry; procedure, shortened: as §1
HCT-116 = test: Cytotoxic activity against human HCT116 cells incubated for 48 hrs by MTT assay; format: functional, cell-based; settings: HCT-116, 48 h
NCI-H460 = test: Cytotoxic activity against human H460 cells incubated for 48 hrs by MTT assay; format: functional, cell-based; settings: NCI-H460, 48 h

SMILES	inhibition zone (IZ) [1] [U]	inhibition zone (IZ) [2] [U]	inhibition zone (IZ) [3] [U]	inhibition zone (IZ) (CFU-GM [4]) [U]	inhibition zone (IZ) [5] [U]	inhibition zone (IZ) (PANC-1) [U]	inhibition zone (IZ) (MCF7 [6]) [U]	inhibition zone (IZ) (CCRF-CEM [7]) [U]	inhibition zone (IZ) (CFU-GM [8]) [U]	inhibition zone (IZ) (LNCaP [9]) [U]	inhibition zone (IZ) [10] [U]	inhibition [11]	inhibition zone (IZ) (OVCAR-5) [U]	inhibition zone (IZ) (LNCaP [12]) [U]	inhibition zone (IZ) (CCRF-CEM [13]) [U]	inhibition zone (IZ) [14] [U]	inhibition zone (IZ) (MCF7 [15]) [U]	inhibition [16] [%]	IC50 (HCT-116) [nM]	IC50 (NCI-H460) [nM]
CC[C@H](C)[C@@H]1NC(=O)[C@@H]2CCCN2C(=O)[C@H](Cc2ccccc2)NC(=O)[C@H](C(C)C)NC(=O)[C@H](CC(C)C)NC(=O)[C@@H]2CCCN2C(=O)[C@@H]2CCCN2C(=O)[C@H](Cc2ccccc2)NC1=O (cyclo(LVFPIFPP))	200	600	300	400	550	200	300	600	700	500	500	inactive	200	300	350	300	500	15.7	< 10000	–
COc1cccc2c1C(=O)c1c(O)c3c(c(O)c1C2=O)C[C@@](O)(C(=O)CO)C[C@@H]3O[C@H]1C[C@H](N)[C@H](O)[C@H](C)O1 [DOXORUBICIN]	–	–	–	–	–	–	–	–	–	–	–	–	–	–	–	–	–	–	–	200
